Results on one compound are retold here after ChEMBL document CHEMBL1629555, “Antimalarial activity of phenylthiazolyl-bearing hydroxamate-based histone deacetylase inhibitors” (Antimicrob Agents Chemother, 2008).

The subject of assay [1] is Plasmodium berghei. As to the kind of experiment: Antimalarial activity against Plasmodium berghei infected in mouse assessed as parasitemia level at 32 mg/kg/day for 3 days measured on day 6 (reference value: 37%). Type of assay: functional. In short, it runs like this: (§1)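 Mice were infected ip with 10^6 P. berghei-parasitized erythrocytes. The compound was given orally once daily on days 3, 4 and 5 post-infection in hydroxyethylcellulose-Tween 20 vehicle, alone or together with chloroquine, with 5 mice per dose group. Parasitemia (%) was read on days 3 and 6, and cures were counted as animals cured out of 5.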

Assay [2] relates to Plasmodium falciparum. As to the kind of experiment: Antimalarial activity against chloroquine-resistant Plasmodium falciparum FVO infected in Aotus lemurinus leminurus monkey assessed as reduction in parasitemia at 8 mg/kg/day, po for 3 days. Type of assay: functional, organism-based.
In assay [3] the test system is Plasmodium falciparum. As to the kind of experiment: Antimalarial activity against Plasmodium falciparum at 1 nM assessed as parasite growth after 3.5 hrs. Type of assay: functional. In short, it runs like this: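 Infected erythrocytes were exposed to compound for 3.5 h, washed, and returned to culture. Parasite growth was compared with matched controls after 48 h.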

Assay [4] relates to Plasmodium berghei. Briefly: Antimalarial activity against Plasmodium berghei infected in mouse assessed as parasitemia level at 0.32 mg/kg/day for 3 days measured on day 3 in presence of 4 mg/kg/day chloroquine (reference value: 0.46%). Type of assay: functional.
Assay [5] concerns Plasmodium berghei. Briefly: Antimalarial activity against Plasmodium berghei infected in mouse assessed as parasitemia level at split dose of 80 mg/kg/day, po for 3 days measured on day 6 relative to control. The assay is classed as functional. A digest of the protocol: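 Blood-stage P. berghei model: mice inoculated ip with 10^6 parasitized erythrocytes. Oral treatment for 3 days, with the daily dose split, in hydroxyethylcellulose-Tween 20 vehicle. Day-6 parasitemia expressed as a fraction of control parasitemia.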

Assay [6] relates to Plasmodium falciparum. Briefly: Antimicrobial activity against Plasmodium falciparum W2 at […] in presence of 4 mg/kg chloroquine. The assay is classed as functional.
The subject of assay [7] is Plasmodium berghei. As to the kind of experiment: Antimalarial activity against Plasmodium berghei infected in mouse assessed as parasitemia level at single dose of 40 mg/kg/day, po for 3 days measured on day 6 relative to control. The assay is classed as functional. In short, it runs like this:
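Mice infected intraperitoneally with 10^6 P. berghei-parasitized erythrocytes. Drug given orally once daily on days 3, 4 and 5 post-infection in hydroxyethylcellulose-Tween 20 vehicle, 5 mice per dose group. Parasitemia measured on day 6 and expressed as a fraction of untreated control parasitemia.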

Assay [8] relates to Plasmodium berghei. Briefly: Antimalarial activity against Plasmodium berghei infected in mouse assessed as parasitemia level at 32 mg/kg/day for 3 days measured on day 3 (reference value: 0.46%). Type of assay: functional. A digest of the protocol: as §1

Calls of active or inactive are those of the source. The calls are words filed in the database; no cut-off is given here.

Regarding `Nc1cccc(-c2csc(NC(=O)CCCCCCC(=O)NO)n2)c1`, the Activity in assay [1] is recorded as 21%; in assay [3], “<=40%”; in assay [4], 0.72%; in assay [8], 0.38%. The inhibition result in assay [2] was “inactive”. Besides, the results for the “fold change (FC)” value in assay [5] and in assay [7] were 0.05 and 0.12, respectively. The “fractional inhibitory concentration index (FICI)” value in assay [6] is recorded as 1.9.
